# Source: PubChem BioAssay (several laboratories)
# An excerpt weighted towards active compounds, which were near 2% of everything screened.
# Granule exo inh – blocks lytic granule exocytosis; TALL-104 LAMP-1 surface exposure, flow cytometry; cells stimulated with thapsigargin and PMA; inhibition, % at 10 µM; 360,000 tested, 0.66% active; AID 651702;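 active means inhibition above about 55%, limit read from the data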
# DAGLB inh – blocks human DAGLB lipase activity; 340,000 tested, 0.059% active; HEK293T DAGLB membrane lysate, EnzChek fluorogenic substrate; inhibition, % at 5.17 µM; in the data active means inhibition above about 34%
# ABCB6 inh 2 – human ABCB6 transporter inhibition; fluorescence ratio to DMSO, % at 10 µM; AID 602162; Q9NP58; 360,000 tested, 0.19% active; K562-ABCB6 porphyrin accumulation, flow cytometry, 1 h; stronger effect = lower value;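 active means fluorescence ratio to DMSO below 75%, the collection mean minus 3 SD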;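 further: signal is porphyrin accumulated inside mitochondria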
# VLA-4 inh – inhibition in a human VLA-4 binding assay; P13612; VLA-4 expressing cells, ligand binding flow cytometry; inhibition, % (about 7 µM as worked out from the volumes in the protocol); 330,000 tested, 0.2% active; in the data active means inhibition above about 50%
# FGF22 binding – FGF22 (human) thermal shift binding. recombinant FGF22 thermal shift, SYPRO orange fluorescence; percent of sucrose octasulfate shift, DMSO zero. activity (Tm shift, normalised), % at 9.99 µM. 340,000 tested, 1.5% active. AID 651658;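 active means mean Tm shift, scaled 0 neutral to 100 positive control, at about 1.3% or above, every replicate too, limit read from the data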
# MT1-MMP act inh – blocks activation of human MT1-MMP; P50281; HT1080 RFP-PRO-GFP cells, GFP/RFP ratio fluorescence, overnight; percent of plate control window, DMSO zero; GFP/RFP ratio change, % at 20 µM; 360,000 tested, 0.061% active; AID 651647;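 active means GFP/RFP ratio change of at least 30% with cell ATP level not reduced by more than half and red fluorescence within 50% of control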
#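 Assay system: HT1080 cells carrying an RFP-PRO-GFP reporter | Dosing: Single dose of 20 µM compound, 1% DMSO final | Incubation: Cells overnight before dosing, compound overnight, 37 °C, 5% CO2 | Evaluation: GFP/RFP fluorescence ratio | Control set: DMSO and RFP-L50D-GFP cell wells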
# Hits are given with their value; 0 = inactive; - = no result given.
SMILES,Granule exo inh,DAGLB inh,ABCB6 inh 2,VLA-4 inh,FGF22 binding,MT1-MMP act inh
COc1ccc(OC(=O)N2C/C(=C/c3ccccc3)C(=O)/C(=C\c3ccccc3)C2)cc1,62,0,0,-,0,0
CCC(C)[C@H](NS(=O)(=O)c1ccc(F)cc1Br)C(=O)OC (some centres undefined),0,0,0,-,43,0
O=C(c1ccc(Cl)cc1[N+](=O)[O-])N1CCc2ccccc2C1,0,0,0,0,43.0,0
C[C@H]1CN([C@@H](C)CO)C(=O)c2cc(C#CCN(C)C)cnc2O[C@@H]1CN(C)C(=O)Nc1cccc(F)c1,-,-,-,-,0,-
CC(C)NC(=O)N(C)C[C@H]1OCCCC[C@H](C)Oc2ccc(NC(=O)Nc3cccc4ccccc34)cc2C(=O)N([C@@H](C)CO)C[C@H]1C,-,-,-,-,0,-
CN(C)c1ccc(NC(=O)COC(=O)c2ccc3c(c2)OCO3)cc1,0,0,0,0,0,0
CO[C@@H]1CN(C)C(=O)c2ccc(NC(=O)c3cnccn3)cc2OC[C@@H](C)N(CC2CC2)C[C@@H]1C,-,-,-,-,0,-
Cc1ccc(S(=O)(=O)N(C)C[C@H]2Oc3ccc(NC(=O)CCCCCC(=O)Nc4ccccc4N)cc3C(=O)N([C@H](C)CO)C[C@@H]2C)cc1,-,-,-,-,0,-
CCC(=O)N1[C@H](C(=O)N2CCCCC2)[C@@H](CO)[C@@H]2Cn3c(cccc3=O)[C@@H]21,-,-,-,-,0,-
C[C@H](CO)N1C[C@H](C)[C@@H](CN(C)Cc2ccc(Cl)c(Cl)c2)Oc2ccc(NC(=O)NC3CCCCC3)cc2CC1=O,-,-,-,-,0,-
COc1ccc2nc(NC(=O)CCn3cccc3)sc2c1,0,0,0,0,-,0
CC=Cc1ccc2n(c1=O)C[C@@H]1[C@@H](CO)[C@H](C(=O)OC)N(C(C)=O)[C@H]21 (mixture of isomers),-,-,-,-,0,-
COc1ccccc1C(O)c1ncc(-c2cccc3ccccc23)[nH]1 (centres undefined),0,-,0,-,43,0
Cc1ccc2nc(SCc3nc4c(cnn4-c4ccccc4)c(=O)[nH]3)[nH]c2c1,0,0,0,0,-,0
COc1ccc(OC)c2c1C(=O)c1ccccc1C2=O,-,-,-,0,-,-
C[C@@H]1CN([C@@H](C)CO)S(=O)(=O)c2ccc(-c3cncnc3)cc2O[C@H]1CN(C)C(=O)Cc1ccccc1,-,-,-,-,0,-
COc1ccc(NC(=S)N/C(=N/S(=O)(=O)c2ccc(C)cc2)c2ccccc2)cc1,0,0,0,0,43,0
COc1ccc(NC(=O)c2cc(-c3ccc(F)cc3OC)n[nH]2)cc1OC,0,-,0,-,0,0
O=C(C1CCC1)N1CC2(C1)[C@@H](c1ccccc1)[C@@H](CO)N2C(=O)NC1CCCC1,-,-,-,-,0,-
CCCCNc1c(-c2ccc(SC3CCCCC3)c(OC)c2)nc2ccc(C)cn12,0,0,0,0,0,0
Cc1ccc(-n2cccc2/C=C2/C(=N)N3C(=NC2=O)SN=C3S(C)(=O)=O)cc1Cl,0,0,0,0,-,0
C[C@H](CO)N1C[C@H](C)[C@H](CN(C)Cc2cccnc2)Oc2cc(C#CC3CC3)ccc2S1(=O)=O,-,-,-,-,0,-
Clc1ccc2c(c1)C(N1CCNCC1)Cc1ccccc1S2 (centres undefined),73,0,0,0,-,0
O=C(COC(=O)Cc1ccc(Cl)cc1)Nc1c(F)cccc1F,0,0,0,0,44,0
COc1ccc(/C=N\NC(=O)c2ccc(Cn3cc(Br)c([N+](=O)[O-])n3)o2)c(OC)c1C,0,0,0,0,44,0
SMILES,Granule exo inh,DAGLB inh,ABCB6 inh 2,VLA-4 inh,FGF22 binding,MT1-MMP act inh
O=C(/C=C/c1ccc(-c2ccccc2[N+](=O)[O-])o1)c1ccc(F)cc1,79.6,0,0,0,-,0
O=C(/C=C/c1ccc(Br)cc1)NC(=S)N1CCOCC1,0,0,0,0,43.8,0
N#Cc1ccc(C(=O)N2CCN(S(=O)(=O)c3ccc(Br)s3)CC2)cc1,0,0,0,0,44,0
COc1cc(OC)cc(C(=O)NCc2ccc3c(c2)cc(C)n3C)c1,0,0,0,0,0,0
C[C@H](CO)N1C[C@H](C)[C@@H](CN(C)C(=O)C2CC2)Oc2ncc(C#Cc3ccccc3)cc2C1=O,-,-,-,-,0,-
COc1ccc(S(=O)(=O)Nc2ccc3c(c2)CC(=O)N([C@H](C)CO)C[C@H](C)[C@@H](CN(C)Cc2ccc(C(=O)Nc4ccccc4N)cc2)O3)cc1,-,-,-,-,0,-
